Calls of active or inactive are those of the source.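 The calls were made as follows: active = IC50 at or below 1 µM; inactive = the rest.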
Target: Protein-arginine deiminase type-4 (Homo sapiens) (UniProt Q9UM07)
Test: recombinant human PAD4 inhibitors – biochemical, BAEE substrate, citrulline absorbance, 0-500 µM range, late-stage follow-up (AID 588421)
Settings: recombinant PAD4, BAEE citrulline colorimetric absorbance
Procedure, shortened: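 Timing: 15 min preincubation (37 °C), 15 min reaction; assay system: recombinant human PAD4 enzyme (protein-arginine deiminase 4); compound: 7 doses, 0–500 µM; signal: colorimetric absorbance of citrulline product at 540 nm; medium: pH 7.6 Tris, CaCl2, DTT; read-out: IC50 from fitted fractional PAD4 activity, citrulline standard curve; also added: 10 mM BAEE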

Chain of Protein-arginine deiminase type-4 (Homo sapiens) (Q9UM07 whole entry, looked up): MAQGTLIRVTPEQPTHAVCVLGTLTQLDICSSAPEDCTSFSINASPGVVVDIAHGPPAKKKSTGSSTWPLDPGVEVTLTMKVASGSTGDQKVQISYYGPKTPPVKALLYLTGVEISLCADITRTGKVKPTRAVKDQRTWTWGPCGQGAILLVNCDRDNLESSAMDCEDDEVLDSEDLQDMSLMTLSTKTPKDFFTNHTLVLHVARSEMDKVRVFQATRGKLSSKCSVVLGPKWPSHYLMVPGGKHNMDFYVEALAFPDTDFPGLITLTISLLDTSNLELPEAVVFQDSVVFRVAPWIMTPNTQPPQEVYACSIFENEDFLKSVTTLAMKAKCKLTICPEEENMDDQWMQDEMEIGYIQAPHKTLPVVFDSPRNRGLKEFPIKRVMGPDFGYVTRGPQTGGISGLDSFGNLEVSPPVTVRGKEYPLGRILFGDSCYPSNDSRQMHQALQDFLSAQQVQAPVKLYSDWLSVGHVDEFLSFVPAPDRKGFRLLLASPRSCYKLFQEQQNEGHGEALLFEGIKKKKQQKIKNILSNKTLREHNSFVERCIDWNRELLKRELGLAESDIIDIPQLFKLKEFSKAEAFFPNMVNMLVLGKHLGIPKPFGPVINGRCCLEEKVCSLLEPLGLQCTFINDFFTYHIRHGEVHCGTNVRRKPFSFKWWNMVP

- IC50: inactive
Structure (SMILES): COC(=O)c1nc(C(=O)OC)c(NC(C)=O)c(-c2ccccc2Br)c1C
